Results taken from ChEMBL document CHEMBL3352181, “Novel phenyl and pyridyl substituted derivatives of isoindolines: Synthesis, antitumor activity and DNA binding features” (Eur J Med Chem, 2014).
Active and inactive are the calls of the source. The calls are words filed in the database; no cut-off is given here.

Assays:
HepG2 [1] = experiment: Induction of cell cycle arrest on human HepG2 cells assessed as accumulation at S phase at 20 uM after 48 hrs by propidium iodide staining based flow cytometry (reference value: 9.3 +/- 13.2%); format: functional
Procedure, shortened: (§1)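 HepG2 or SW620 cells were seeded at 25000 per well. After 24 h they were treated, then harvested 24 or 48 h later. Attached cells were trypsinized, pooled with floating cells, PBS-washed and fixed in 70% ethanol. Cells were stained with PI 1 µg/mL plus RNase A 0.2 µg/mL, and 10 000 events were acquired by flow cytometry. Phase percentages come from DNA histograms, in duplicate, with ANOVA at p < 0.05.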

HepG2 [2] = experiment: Induction of cell cycle arrest on human HepG2 cells assessed as accumulation at subG1 phase at 50 uM after 24 hrs by propidium iodide staining based flow cytometry (reference value: 2.9 +/- 1.1%); format: functional; procedure, shortened: as §1
HepG2 [3] = experiment: Induction of cell cycle arrest on human HepG2 cells assessed as accumulation at G1 phase at 20 uM after 24 hrs by propidium iodide staining based flow cytometry (reference value: 66.5 +/- 1.4%); format: functional
HepG2 [4] = experiment: Induction of cell cycle arrest on human HepG2 cells assessed as accumulation at G2/M phase at 50 uM after 24 hrs by propidium iodide staining based flow cytometry (reference value: 16.5 +/- 1.6%); format: functional
HepG2 [5] = experiment: Induction of cell cycle arrest on human HepG2 cells assessed as accumulation at G1 phase at 50 uM after 24 hrs by propidium iodide staining based flow cytometry (reference value: 66.5 +/- 1.4%); format: functional
MCF7 = experiment: Antiproliferative activity against human MCF7 cells assessed as inhibition of cell proliferation after 72 hrs by MTT assay; format: functional, cell-based
Procedure, shortened: (§2)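 Cells grown as monolayers in DMEM with 10% FBS, 2 mM L-glutamine, penicillin/streptomycin, 37 °C, 5% CO2. Seeded at 5000/well on day 0. Compounds added after 24 h as five serial dilutions (0,01 to 100 µM), DMSO ≤0.1%, then 72 h. MTT read-out converted to percentage growth. IC50 by linear regression; quadruplicates in three experiments.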

HepG2 [6] = experiment: Induction of cell cycle arrest on human HepG2 cells assessed as accumulation at subG1 phase at 50 uM after 48 hrs by propidium iodide staining based flow cytometry (reference value: 1.7 +/- 0.5%); format: functional; procedure, shortened: as §1
HeLa = experiment: Antiproliferative activity against human HeLa cells assessed as inhibition of cell proliferation after 72 hrs by MTT assay; format: functional, cell-based; procedure, shortened: as §2
HepG2 [7] = experiment: Induction of cell cycle arrest on human HepG2 cells assessed as accumulation at G1 phase at 50 uM after 48 hrs by propidium iodide staining based flow cytometry (reference value: 62.7 +/- 0.5%); format: functional
HepG2 [8] = experiment: Induction of cell cycle arrest on human HepG2 cells assessed as accumulation at subG1 phase at 20 uM after 24 hrs by propidium iodide staining based flow cytometry (reference value: 2.9 +/- 1.1%); format: functional; procedure, shortened: as §1
HepG2 [9] = experiment: Induction of cell cycle arrest on human HepG2 cells assessed as accumulation at G2/M phase at 50 uM after 48 hrs by propidium iodide staining based flow cytometry (reference value: 28.0 +/- 13.8%); format: functional
HepG2 [10] = experiment: Induction of cell cycle arrest on human HepG2 cells assessed as accumulation at S phase at 50 uM after 24 hrs by propidium iodide staining based flow cytometry (reference value: 17.0 +/- 2.9%); format: functional; procedure, shortened: as §1
BJ = experiment: Antiproliferative activity against human BJ cells assessed as inhibition of cell proliferation after 72 hrs by MTT assay; format: cell-based; details: 72 h; procedure, shortened: as §2
HepG2 [11] = experiment: Induction of cell cycle arrest on human HepG2 cells assessed as accumulation at subG1 phase at 20 uM after 48 hrs by propidium iodide staining based flow cytometry (reference value: 1.7 +/- 0.5%); format: functional; procedure, shortened: as §1
HepG2 [12] = experiment: Induction of cell cycle arrest on human HepG2 cells assessed as accumulation at G2/M phase at 20 uM after 48 hrs by propidium iodide staining based flow cytometry (reference value: 28.0 +/- 13.8%); format: functional
HepG2 [13] = experiment: Induction of cell cycle arrest on human HepG2 cells assessed as accumulation at G1 phase at 20 uM after 48 hrs by propidium iodide staining based flow cytometry (reference value: 62.7 +/- 0.5%); format: functional
HepG2 [14] = experiment: Induction of cell cycle arrest on human HepG2 cells assessed as accumulation at S phase at 20 uM after 24 hrs by propidium iodide staining based flow cytometry (reference value: 17.0 +/- 2.9%); format: functional
HepG2 [15] = experiment: Antiproliferative activity against human HepG2 cells assessed as inhibition of cell proliferation after 72 hrs by MTT assay; format: functional, cell-based; procedure, shortened: as §2
HepG2 [16] = experiment: Induction of cell cycle arrest on human HepG2 cells assessed as accumulation at G2/M phase at 20 uM after 24 hrs by propidium iodide staining based flow cytometry (reference value: 16.5 +/- 1.6%); format: functional
HepG2 [17] = experiment: Induction of cell cycle arrest on human HepG2 cells assessed as accumulation at S phase at 50 uM after 48 hrs by propidium iodide staining based flow cytometry (reference value: 9.3 +/- 13.2%); format: functional; procedure, shortened: as §1
Hep G2 (human) [18] = experiment: Induction of apoptosis in human HepG2 cells assessed as induction of cytoplasmic shrinkage at 50 uM after 24 hrs by Annexin V-Fluos staining based fluorescent microscopy
Hep G2 (human) [19] = experiment: Induction of apoptosis in human HepG2 cells assessed as induction of apoptotic bodies at 50 uM after 24 hrs by Annexin V-Fluos staining based fluorescent microscopy
[20] = (§3) Antiproliferative activity against human SW620 cells assessed as inhibition of cell proliferation after 72 hrs by MTT assay; format: functional, cell-based, SW-620; details: Homo sapiens, SW-620, 72 h; procedure, shortened: as §2
SW-620 = experiment: as §3; format: functional, cell-based; procedure, shortened: as §2

SMILES: N#Cc1ccc(/N=C2\c3ccccc3CN2c2ccc(C#N)cn2)nc1
- Activity (HepG2 [1]): 19.5%
- Activity (HepG2 [2]): 6.7%
- Activity (HepG2 [3]): 58.1%
- Activity (HepG2 [4]): 16.2%
- Activity (HepG2 [5]): 57.4%
- inhibition (MCF7): Dose-dependent effect
- IC50 (MCF7; Homo sapiens, MCF7, 72 h): 71.2 µM
- Activity (HepG2 [6]): 8.4%
- inhibition (HeLa): Dose-dependent effect
- IC50 (HeLa; Homo sapiens, HeLa, 72 h): 8.81 µM
- Activity (HepG2 [7]): 61.2%
- Activity (HepG2 [8]): 6.6%
- Activity (HepG2 [9]): 20.3%
- Activity (HepG2 [10]): 26.4%
- IC50 (BJ; Homo sapiens, BJ): 63.8 µM
- inhibition (INH) (BJ; human, bj): Dose-dependent effect
- Activity (HepG2 [11]): 5.7%
- Activity (HepG2 [12]): 19.5%
- Activity (HepG2 [13]): 61%
- Activity (HepG2 [14]): 21.5%
- inhibition (HepG2 [15]): Dose-dependent effect
- IC50 (HepG2 [15]; HepG2, 72 h): 9.41 µM
- Activity (HepG2 [16]): 20.4%
- Activity (HepG2 [17]): 18.5%
- Activity (Hep G2 (human) [18]): inactive
- Activity (Hep G2 (human) [19]): inactive
- IC50 [20]: > 100 µM
- inhibition (SW-620): Dose-dependent effect
